In ChEMBL document CHEMBL3351585, “Design, synthesis and biological evaluation of novel peptides with anti-cancer and drug resistance-reversing activities” (Eur J Med Chem, 2015):
Activity calls are given as the source filed them. The calls are words filed in the database; no cut-off is given here.

Assays:
[1] = Cytotoxicity against human GES-1 cells after 48 hrs by MTT assay; format: cell-based; details: GES1, 48 h
In short: (§1)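 Cells grown in RPMI1640 with 10% heat-inactivated FBS and 1% penicillin-streptomycin at 37 °C, 5% CO2. Log-phase cells were seeded at 5 × 10^3/well 24 h before treatment, exposed to a range of peptide concentrations for 48 h, then given MTT for 4 h. Formazan was dissolved in DMSO and A490 read. Survival was computed relative to untreated wells, and IC50 taken from the survival curve.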

[2] = Toxicity in rabbit erythrocytes assessed as induction of hemolysis at 160 uM incubated for 1 hr by microplate reader assay; format: cell-based, Oryctolagus cuniculus; details: erythrocyte
In short: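 Rabbit red blood cells in PBS were mixed 1:1 by volume with peptide solution and incubated 1 h at 37 °C, then spun at 1000 g for 5 min. Hemoglobin in the supernatant was read at 540 nm. PBS defined 0% hemolysis and 0.1% Triton X-100 defined 100%.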

NCI/ADR-RES [3] = assay: Potentiation of adriamycin-induced cytotoxicity against human MCF7/ADR cells at 1 uM after 48 hrs by MTT assay; format: functional, cell-based
In short: (§2)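 ADM-resistant MCF-7/ADM or K562/ADM cells, grown in RPMI1640 with 10% FBS at 37 °C and 5% CO2, were seeded at 1 × 10^4 per well and held 24 h. Fixed peptide was added, followed by graded ADM concentrations, for 48 h. MTT was then given for 4 h at 37 °C, formazan dissolved in DMSO and absorbance read at 570 nm. Verapamil served as positive control.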

[4] = Retention time of the compound by UPLC method; format: physicochemical
[5] = Drug uptake in cytosol of human MCF7 cells at 8 uM incubated for 5 mins or 30 mins by fluorescein isothiocyanate labeling based fluorescence microscopy; format: ADME, cell-based
In short: (§3)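 MCF-7 cells were plated at 1 × 10^5/well and grown 24 h, then exposed to FITC-labeled peptides for 5 min or 30 min. Cells were washed three times with cold PBS, and intracellular fluorescence was imaged by fluorescence microscopy.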

[6] = Increase in adriamycin uptake in human K562/ADR cells at 1 uM after 2.5 hrs by fluorescence microscopy; format: ADME, cell-based
In short: (§4)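 2 × 10^5 MCF-7/ADM or K562/ADM cells were co-incubated 2.5 h with ADM plus peptide, or with verapamil as comparator. Cells were washed with cold PBS and ADM fluorescence was imaged by fluorescence microscopy.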

MCF7 [7] = assay: Induction of cytochrome c release in extracellular region of human MCF7 cells at 8 uM incubated for 2 hrs by ELISA method (reference value: 15.7 +/- 0.77 ng); format: functional
MCF7 [8] = assay: Induction of cytochrome c release in cytoplasm of human MCF7 cells at 8 uM incubated for 2 hrs by ELISA method (reference value: 44.1 +/- 2.7 ng); format: functional
[9] = Anticancer activity against human K562/ADR cells after 48 hrs by MTT assay; format: functional, cell-based; in short: as §1
MCF7 [10] = assay: Anticancer activity against human MCF7 cells after 48 hrs by MTT assay; format: functional, cell-based; details: MCF7, 48 h; in short: as §1
MCF7 [11] = assay: Induction of cytochrome c release in mitochondria of human MCF7 cells at 8 uM incubated for 2 hrs by ELISA method (reference value: 347.8 +/- 14.5 ng); format: functional
MCF7 [12] = assay: Induction of cell membrane alteration in human MCF7 cells at 8 uM incubated for 30 mins by acridine orange/ethidium bromide double staining method; format: functional, cell-based
In short: (§5)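 MCF-7 cells were plated at 1 × 10^5/well and grown 24 h, then given peptide for 30 min. Cells were washed twice with PBS and stained 10 min in the dark with cold PBS containing acridine orange and ethidium bromide. Excess dye was washed off, then cells were imaged by fluorescence microscopy. Red EB staining marks membrane-compromised cells.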

[13] = Increase in adriamycin uptake in human MCF7/ADR cells at 1 uM after 2.5 hrs by fluorescence microscopy; format: ADME, cell-based; details: nci/adr-res; in short: as §4
[14] = Anticancer activity against human MCF7/ADR cells after 48 hrs by MTT assay; format: functional, cell-based; details: NCI/ADR-RES; in short: as §1
MCF7 [15] = assay: Antimigratory activity in human MCF7 cells assessed as inhibition of cell migration at 1 uM incubated for 48 hrs by wound healing assay; format: functional, cell-based
In short: (§6)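 MCF-7 cells were seeded at 2 × 10^5/well and grown 24 h to 90% confluence. A cell-free gap was scratched, and cells migrated in serum-free medium with peptide for 48 h. Wound closure was photographed at 0 h and 48 h.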

K562 = assay: Anticancer activity against human K562 cells after 48 hrs by MTT assay; format: functional, cell-based; details: K562, 48 h; in short: as §1
MCF7 [16] = assay: Antimigratory activity in human MCF7 cells assessed as inhibition of cell migration at 1 uM incubated for 48 hrs by transwell migration assay; format: functional, cell-based
In short: (§7)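 Transwell chambers with a porous membrane separating upper and lower compartments. 4 × 10^4 MCF-7 cells were placed in the upper chamber in peptide-containing medium and incubated 48 h. Cells that reached the lower membrane surface were counted.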

MCF7 [17] = assay: Induction of cytochrome c release in human MCF7 cells at 8 uM incubated for 2 hrs by ELISA method (reference value: 364.2 +/- 20.5 ng); format: functional
[18] = Increase in adriamycin uptake in human MCF7/ADR cells at 1 uM after 2.5 hrs by fluorescence spectrophotometry; format: ADME, cell-based; details: nci/adr-res
In short: (§8)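 2 × 10^5 MCF-7/ADM or K562/ADM cells were co-incubated 2.5 h with ADM plus peptide, or with verapamil as comparator. After washing in cold PBS, cells were lysed in 0.75 M HCl/0.2% Triton X-100 in isopropanol. Lysate ADM fluorescence was measured by spectrofluorometry at ex 460/em 610 nm.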

K562/Adr [19] = assay: Potentiation of adriamycin-induced cytotoxicity against human K562/ADR cells at 1 uM after 48 hrs by MTT assay; format: functional, cell-based; in short: as §2
MCF7 [20] = assay: Induction of mitochondrial membrane potential depolarization in human MCF7 cells at 8 uM incubated for 2 hrs by JC1 staining; format: functional, cell-based
In short: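 MCF-7 cells plated at 1 × 10^5 per well, grown 24 h, then exposed to peptide for 2 h. Mitochondrial membrane potential was assessed with a JC-1 mitochondrial membrane potential kit. Green (monomer) and red (J-aggregate) fluorescence were imaged, with merged orange taken as normal potential.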

[21] = Increase in adriamycin uptake in human K562/ADR cells at 1 uM after 2.5 hrs by fluorescence spectrophotometry; format: ADME, cell-based; in short: as §8
MCF7 [22] = assay: Induction of cell membrane morphology changes in human MCF7 cells at 8 uM incubated for 30 mins by scanning electron microscopy; format: functional, cell-based
In short: (§9)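 MCF-7 cells were grown 24 h on coverslips at 1 × 10^5/well and exposed to peptide for 30 min. Cells were gently PBS-washed, fixed in 2.5% glutaraldehyde, and examined by scanning electron microscopy.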

NCI/ADR-RES [23] = assay: Potentiation of adriamycin-induced cytotoxicity against human MCF7/ADR cells at 5 uM after 48 hrs by MTT assay; format: functional, cell-based; in short: as §2
MCF7 [24] = assay: Induction of cytochrome c release in cytoplasm of human MCF7 cells at 20 uM incubated for 2 hrs by ELISA method (reference value: 44.1 +/- 2.7 ng); format: functional
[25] = Drug uptake in cytosol of human MCF7 cells at 20 uM incubated for 5 mins or 30 mins by fluorescein isothiocyanate labeling based fluorescence microscopy; format: ADME, cell-based; in short: as §3
[26] = Increase in adriamycin uptake in human K562/ADR cells at 5 uM after 2.5 hrs by fluorescence spectrophotometry; format: ADME, cell-based; in short: as §8
MCF7 [27] = assay: Induction of cytochrome c release in mitochondria of human MCF7 cells at 20 uM incubated for 2 hrs by ELISA method (reference value: 347.8 +/- 14.5 ng); format: functional
MCF7 [28] = assay: Induction of mitochondrial membrane potential depolarization in human MCF7 cells at 20 uM incubated for 2 hrs by JC1 staining; format: functional, cell-based
In short: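 MCF-7 cells were plated at 1 × 10^5/well, grown 24 h, and treated with peptide for 2 h. Mitochondrial membrane potential was assessed with a JC-1 kit by imaging red and green fluorescence.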

MCF7 [29] = assay: Induction of cell membrane alteration in human MCF7 cells at 20 uM incubated for 30 mins by acridine orange/ethidium bromide double staining method; format: functional, cell-based; in short: as §5
MCF7 [30] = assay: Induction of cytochrome c release in extracellular region of human MCF7 cells at 20 uM incubated for 2 hrs by ELISA method (reference value: 15.7 +/- 0.77 ng); format: functional
[31] = Increase in adriamycin uptake in human MCF7/ADR cells at 5 uM after 2.5 hrs by fluorescence microscopy; format: ADME, cell-based; details: nci/adr-res; in short: as §4
[32] = Increase in adriamycin uptake in human MCF7/ADR cells at 5 uM after 2.5 hrs by fluorescence spectrophotometry; format: ADME, cell-based; details: nci/adr-res; in short: as §8
[33] = Increase in adriamycin uptake in human K562/ADR cells at 5 uM after 2.5 hrs by fluorescence microscopy; format: ADME, cell-based; in short: as §4
MCF7 [34] = assay: Antimigratory activity in human MCF7 cells assessed as inhibition of cell migration at 5 uM incubated for 48 hrs by wound healing assay; format: functional, cell-based; in short: as §6
K562/Adr [35] = assay: Potentiation of adriamycin-induced cytotoxicity against human K562/ADR cells at 5 uM after 48 hrs by MTT assay; format: functional, cell-based; in short: as §2
MCF7 [36] = assay: Induction of cytochrome c release in human MCF7 cells at 20 uM incubated for 2 hrs by ELISA method (reference value: 364.2 +/- 20.5 ng); format: functional
MCF7 [37] = assay: Induction of cytochrome c release in human MCF7 cells at 5 to 20 uM incubated for 2 hrs by ELISA method
MCF7 [38] = assay: Antimigratory activity in human MCF7 cells assessed as inhibition of cell migration at 5 uM incubated for 48 hrs by transwell migration assay; format: functional, cell-based; in short: as §7
MCF7 [39] = assay: Induction of cell membrane morphology changes in human MCF7 cells at 20 uM incubated for 30 mins by scanning electron microscopy; format: functional, cell-based; in short: as §9

For H-VKRFKKFFRKLKKKV-NH2, the IC50 [1] was 123 µM, the Activity [2] was “Non-toxic” and the Activity (NCI/ADR-RES [3]) was “Active”. For the same substance, the Retention_time [4] was 3.22 min, the Drug uptake [5] was “Active” and the Activity [6] was “Active”. The Activity (MCF7 [7]) was 15 ng, the Activity (MCF7 [8]) was 59.6 ng and the IC50 [9] was 5.5 µM. For the same substance, the IC50 (MCF7 [10]) was 8.3 µM, the Activity (MCF7 [11]) was 303.2 ng and the Activity (MCF7 [12]) was “Active”. The Activity [13] was “Active”, the IC50 [14] was 8.6 µM and the inhibition (MCF7 [15]) was “Active”. The IC50 (K562) was 5.5 µM, the inhibition (MCF7 [16]) was “Active” and the Activity (MCF7 [17]) was 359.1 ng. The Activity [18] was “Active”, the Activity (K562/Adr [19]) was “Active” and the Activity (MCF7 [20]) was “Active”. For the same substance, the Activity [21] was “Active” and the Activity (MCF7 [22]) was “Active”.
For H-VKRFKKFFRKLKKSV-NH2, the Activity (NCI/ADR-RES [23]) was “Active”, the IC50 [1] was 102 µM and the Activity [2] was “Non-toxic”. For the same substance, the Activity (MCF7 [24]) was 60.3 ng, the Retention_time [4] was 3.38 min and the Drug uptake [25] was “Active”. The IC50 [9] was 31.6 µM, the Activity [26] was “Active” and the Activity (MCF7 [27]) was 301.4 ng. For the same substance, the IC50 (MCF7 [10]) was 21.9 µM, the Activity (MCF7 [28]) was “Active” and the IC50 [14] was 24.1 µM. For the same substance, the Activity (MCF7 [29]) was “Active”, the Activity (MCF7 [30]) was 14.7 ng and the Activity [31] was “Active”. For the same substance, the Activity [32] was “Active”, the IC50 (K562) was 26.9 µM and the Activity [33] was “Active”. For the same substance, the inhibition (MCF7 [34]) was “Active”, the Activity (K562/Adr [35]) was “Active” and the Activity (MCF7 [36]) was 353.4 ng. The Activity (MCF7 [37]) was “Dose-dependent effect”, the inhibition (MCF7 [38]) was “Active” and the Activity (MCF7 [39]) was “Active”.
